Hits are enriched below; roughly 2.6% of the tested compounds scored in any of these assays.
SIRT5 block: inhibitors of human sirtuin-5 desuccinylase; AID 652115; Purified SirT5, succinyl-peptide AMC, trypsin-coupled fluorescence; Q9NXA8; inhibition, % at 15 µM; 330,000 compounds, 1.1% hits; in the data active means inhibition above about 15%
NSD2 HMT inh: NSD2 (human) methyltransferase inhibition; O96028; NSD2 peptide methylation, AlphaScreen, 120 min; inhibition, % at 12.5 µM; 310,000 compounds, 0.54% hits; in the data active means inhibition above about 50%
UCH37 inh: blocks the human deubiquitinase UCH37 | inhibition, % (concentration not given with the values) | Q9Y5K5 | 330,000 compounds, 0.33% hits | purified proteasome/UCH37, Ub-AMC cleavage fluorescence | AID 588478;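 active means mean inhibition over replicate wells above about 20%, limit read from the data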;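 further: 0% = compound-free wells with enzyme and 100% = wells lacking proteasome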
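system = Proteasome-associated human UCH37 deubiquitinase | amount = 0.15 nM proteasome as dispensed | medium = pH 7.4 Tris-HCl (50 mM) with ovalbumin, ATP-MgCl2, DTT | incubation = 30 min preincubation with enzyme, 25 min cleavage at room temperature | detection = AMC fluorescence 355/460 nm | read-out basis = percent inhibition | controls = no-proteasome and no-compound wells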
CASP6 VEID inh: inhibitors of human caspase-6. P55212. purified caspase-6, Z-VEID-R110 cleavage fluorescence. inhibition, % at 12.5 µM. 350,000 compounds, 0.53% hits. AID 686996;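 active means mean inhibition across replicates at least about 35%, with every replicate also reaching that limit, limit read from the data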;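 further: 0% = median of neutral control wells and 100% = no fluorescence left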
FGF22 binding: FGF22 (human) thermal shift binding. Q9HCT0. recombinant FGF22 thermal shift, SYPRO orange fluorescence; percent of sucrose octasulfate shift, DMSO zero. activity (Tm shift, normalised), % at 9.99 µM. 340,000 compounds, 1.5% hits. AID 651658;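 active means mean Tm shift, scaled 0 neutral to 100 positive control, at about 1.3% or above, every replicate too, limit read from the data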
The depositor's hits bear a star; / = no result given.

SMILES	SIRT5 block	NSD2 HMT inh	UCH37 inh	CASP6 VEID inh	FGF22 binding
COc1cc(C=O)ccc1OS(=O)(=O)c1ccc(NC(C)=O)cc1	-6	-1	-26	4	1.9*
Cc1ccccc1S(=O)(=O)N1CCCCN2[C@@H](CO)[C@H](c3ccc(-c4cccc(F)c4)cc3)[C@@H]2C1	18*	/	/	0	-1
Cc1scc(C(=O)NN=Cc2ccc(OCC(C)C)cc2)c1C	/	/	3	/	/
C[C@H]1CN([C@@H](C)CO)S(=O)(=O)c2ccc(C#Cc3ccc(F)cc3)cc2O[C@H]1CN(C)C(=O)NC1CCCCC1	20*	/	/	-4	0
CC(C)CC#Cc1cnc2c(c1)C(=O)N([C@H](C)CO)C[C@H](C)[C@@H](CN(C)C(=O)CCN1CCCCC1)O2	-1	/	/	-2	0
COc1ccccc1/C=C(/NC(=O)c1ccccc1)C(=O)NCCN1CCOCC1	-5	-2	1	8	44*
O=C(/C=C\c1ccco1)NC(=S)Nc1ccccc1O	3	/	7	49*	0
CC1(Oc2ccc(Cl)cc2)CCN(Cc2ccc(OC(F)(F)F)cc2)C1 (stereo not drawn)	-9	-1	/	2	0
Cn1c(CC(=O)NCCO)c(Sc2ccccc2)c2ccccc21	/	/	3	/	/
Nc1[nH]c(C(=O)c2ccccc2)c(-c2ccccc2Br)c1C(=O)NCCc1c[nH]c2ccccc12	-3	/	/	-3	0
CCCCC[C@H](C)N1C[C@@H](COCc2ccccc2)Oc2cc(N3CCC[C@H]3CO)ccc2S1(=O)=O	21*	/	/	1	0
C[C@H]1CN([C@@H](C)CO)C(=O)c2cccc(NC(=O)CCCCCC(=O)Nc3ccccc3N)c2O[C@@H]1CN(C)Cc1ccc(-c2ccccc2)cc1	17*	/	/	0	0
COc1ccc(-c2coc3cc(OC)cc(O)c3c2=O)cc1	/	-1	/	/	/
Cc1ccc(-c2ccc3c(c2)O[C@@H](CN(C)C(=O)CN(C)C)[C@@H](C)CN([C@@H](C)CO)S3(=O)=O)cc1	-1	/	/	0	0
CC1=NN(C(N)=S)C(=O)C1N=Nc1cccc(C)c1 (stereo not drawn)	-4	1	7	4	1
CCCC#Cc1cnc2c(c1)C(=O)N([C@@H](C)CO)C[C@@H](C)[C@H](CN(C)S(=O)(=O)c1cccc(OC)c1)O2	29*	/	/	-1	0
NC1=NC(=O)C(=Cc2ccccc2)S1	/	-2	/	1	0
Cc1ccc(C(=O)NCC(=O)N2CCCN(S(=O)(=O)c3ccc(C)cc3)CC2)cc1	-4	-1	2	-2	0
CN(C)CC(=O)Nc1ccc2c(c1)[C@@H]1C[C@H](CC(=O)NCc3ccc4c(c3)OCO4)O[C@H](CO)[C@@H]1O2	-1	/	/	-2	0
COC(=O)C[C@H]1C[C@H]2c3cc(N(C)C)ccc3O[C@H]2[C@@H](CO)O1	-2	/	/	0	-1
COc1cccc(CN2CCCC(CNC(=O)c3ccc(F)cc3)C2)c1OC (stereo not drawn)	-5	0	0	-4	43*
COc1ccc(S(=O)(=O)Nc2ccc3c(c2)C(=O)N([C@H](C)CO)C[C@@H](C)[C@@H](CN(C)S(=O)(=O)c2cccs2)OCCCC[C@H](C)O3)cc1	7	/	/	2	0
O=C(c1cc(COc2ccc(F)cc2Cl)on1)N1CC[C@@H]2CCCC[C@H]2C1	34*	-1	2	-3	0
Cc1ccc(/C=C/C(=O)O)cc1S(=O)(=O)NCCCC(=O)O	/	2	/	/	/
C[C@H]1CN([C@@H](C)CO)C(=O)c2ccccc2-c2ccccc2CO[C@@H]1CN(C)C(=O)Nc1ccccc1C(F)(F)F	21*	/	/	1	0
SMILES	SIRT5 block	NSD2 HMT inh	UCH37 inh	CASP6 VEID inh	FGF22 binding
CCCc1cc(=O)[nH]c(SCc2nc3ccc([N+](=O)[O-])cc3[nH]2)n1	1	0	10	13	43*
CC(=O)N(CCCCl)C(C#N)c1ccccc1 (stereo not drawn)	-1	-1	3	-8	44*
C#Cc1cccc(C(=O)N(Cc2cccnc2)CC2CCCN(C3CCCCC3)C2)c1 (stereo not drawn)	/	/	/	-10	43*
OC(CCN1CCC2(CC1)OCCO2)C(F)(F)F (stereo not drawn)	-1	0	1	3	43*
CC(=NNC(=O)C(O)c1ccccc1)c1cccnc1 (stereo not drawn)	/	/	7	/	/
Nc1nc(SCC(=O)NCCO)nc2sc3c(c12)CCCC3	-1	-3	0	-1	43*

Screening data as filed in PubChem BioAssay.
